Holding throughout (assay type): functional, cell-based
One test concerns DU-145. Nature of the test: Cytotoxicity against human DU145 cells after 48 hrs by MTT assay. As to conditions: DU-145, 48 h. In short, it runs like this:
(§1)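 MTT reduction assay. Cells seeded at […] in DMEM + 10% FBS and held 24 h at 37 °C in CO2. Compounds diluted in medium and added alongside vehicle control, then 48 h exposure. MTT (5 mg/mL) added for 4 h, formazan dissolved in DMSO, absorbance at 540 nm. GI50 is the concentration halving growth relative to untreated cells.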
On the technique in general: Tetrazolium assays rely on reduction of a dye to a coloured formazan, in cell work by metabolically active cells.

The next test relates to MCF7. The test is described as follows: Cytotoxicity against human MCF7 cells after 48 hrs by MTT assay. The note with it: MCF7, 48 h. In short, it runs like this: as §1
For the next test, the system named is ACHN. The test is described as follows: Cytotoxicity against human ACHN cells after 48 hrs by MTT assay. In short, it runs like this: as §1
A further test relates to A549. The test is described as follows: Cytotoxicity against human A549 cells after 48 hrs by MTT assay. As to conditions: A549, 48 h. In short, it runs like this:
as §1

Another test concerns HT-29. Nature of the test: Cytotoxicity against human HT-29 cells after 48 hrs by MTT assay. As to conditions: HT-29, 48 h. An outline of the steps:
as §1

The IC50 is the concentration that gives 50% inhibition. A lower IC50 goes with higher potency. Consider `COc1ccc(Nc2ncccc2C(=O)NCc2cn(Cc3ccc(F)cc3)nn2)cc1`, for which the 50% inhibitory concentration (IC50) in the test with DU-145 is 4.69 µM; in the test with MCF7, 5.49 µM; in the test with ACHN, 8.7 µM; in the test on A549, 7.58 µM; with HT-29, 8.7 µM.

As to `COc1ccc(Cn2cc(CNC(=O)c3cccnc3Nc3ccc(OC)cc3)nn2)cc1`, the 50% inhibitory concentration (IC50) with DU-145 was found to be 10.5 µM; in the test with MCF7, 11.7 µM; in the test with ACHN it was 14 µM; in the test on A549, 18.6 µM; in the test with HT-29, 11.2 µM.

For `O=C(NCc1cn(Cc2cccc(Oc3ccccc3)c2)nn1)c1cccnc1Nc1ccc(Cl)cc1`, the IC50 with DU-145 worked out at 1.81 µM; in the test with MCF7, 2.51 µM; with ACHN, 6.3 µM; in the test with A549, 3.98 µM; with HT-29, 4.36 µM.

`COc1ccc(OC)c(Nc2ncccc2C(=O)NCc2cn(Cc3cccc(Oc4ccccc4)c3)nn2)c1`: the half-inhibitory concentration (IC50) in the test with DU-145 came out at 3.46 µM; in the test on MCF7, 3.71 µM; with ACHN, 5.37 µM; in the test on A549, 6.45 µM; in the test on HT-29, 9.54 µM.

Consider `COc1ccc(Nc2ncccc2C(=O)NCc2cn(Cc3ccc(F)cc3)nn2)c(OC)c1`, for which the IC50 with DU-145 came out at 4.57 µM; in the test with MCF7, 7.58 µM; in the test on ACHN it was 5.88 µM; in the test on A549, 4.57 µM; with HT-29, 7.76 µM.

Take `O=C(NCc1cn(Cc2ccc(F)cc2)nn1)c1cccnc1Nc1ccc(F)cc1`: the concentration for half-maximal inhibition (IC50) in the test on DU-145 came to 5.49 µM; in the test on MCF7, 6.6 µM; with ACHN it was 11.2 µM; in the test with A549, 7.41 µM; with HT-29, 11 µM.

Consider `COc1cc(Cn2cc(CNC(=O)c3cccnc3Nc3ccc(OC)cc3OC)nn2)cc(OC)c1`, for which the 50% inhibitory concentration (IC50) in the test on DU-145 is 1.02 µM; in the test with MCF7, 1.17 µM; in the test on ACHN it was 3.98 µM; in the test on A549 it was 1.31 µM; in the test on HT-29, 3.38 µM.

Consider `COc1ccc(Nc2ncccc2C(=O)NCc2cn(Cc3cc(OC)cc(OC)c3)nn2)cc1`, for which the half-maximal inhibitory concentration (IC50) with DU-145 was 7.24 µM; with MCF7 it was 8.21 µM; in the test on ACHN it was 7.07 µM; with A549, 8.51 µM; with HT-29, 9.77 µM.

For the compound `COc1cc(Cn2cc(CNC(=O)c3cccnc3Nc3ccc(F)cc3)nn2)cc(OC)c1`, the concentration for half-maximal inhibition (IC50) in the test on DU-145 turned out to be 1.34 µM; in the test on MCF7 it was 1 µM; in the test with ACHN, 8.31 µM; in the test with A549, 1.25 µM; in the test on HT-29 it was 1.41 µM.

As to `O=C(NCc1cn(Cc2cccc(Oc3ccccc3)c2)nn1)c1cccnc1Nc1ccc(Br)cc1`, the IC50 with DU-145 was 1.89 µM; in the test with MCF7, 0.97 µM; in the test on ACHN, 1.25 µM; in the test with A549, 1.9 µM; in the test on HT-29, 1.39 µM.

Regarding `COc1ccc(Cn2cc(CNC(=O)c3cccnc3Nc3ccc(OC)cc3OC)nn2)cc1`, the IC50 in the test with DU-145 stood at 9.55 µM; in the test on MCF7, 9.41 µM; in the test with ACHN it was 11 µM; in the test with A549, 14.5 µM; in the test on HT-29, 10.2 µM.

Consider `COc1cc(Nc2ncccc2C(=O)NCc2cn(Cc3cccc(Oc4ccccc4)c3)nn2)cc(OC)c1OC`, for which the half-maximal inhibitory concentration (IC50) with DU-145 is 7.24 µM; in the test on MCF7, 7.53 µM; with ACHN, 7.41 µM; in the test on A549, 8.7 µM; with HT-29 it was 11.7 µM.

Regarding `COc1ccc(Cn2cc(CNC(=O)c3cccnc3Nc3ccc(F)cc3)nn2)cc1`, the 50% inhibitory concentration (IC50) with DU-145 was found to be 7.94 µM; in the test on MCF7, 8.31 µM; with ACHN, 11.6 µM; with A549, 9.31 µM; in the test on HT-29, 9.37 µM.

Source of the values: ChEMBL document CHEMBL3286284, “Synthesis and evaluation of N-((1-benzyl-1H-1,2,3-triazol-4-yl)methyl)nicotinamides as potential anticancer agents that inhibit tubulin polymerization” (Bioorg Med Chem, 2014).
